Calls of active or inactive are those of the source. The rule behind the calls is not given here.
How the values were obtained:
MIA PaCa-2 = test: Antiproliferative activity against human MIA PaCa-2 cells harboring KRAS G12C mutant assessed as reduction in cell viability; assay type: functional, cell-based
[1] = molecular target: T1, Synaptic vesicle membrane protein VAT-1 homolog (Homo sapiens) (UniProt Q99536); test: (§1) Covalent binding affinity to VAT1 at Cys86 residue in human NCI-H358 cells assessed as log2 H/L ratio at 10 uM pretreated for 3 hrs followed by N-(((6S,7R)-7-(4-chloro-3-fluorophenyl)-1,4-oxazepan-6-yl)methyl)-2-hydroxyacetamide treatment for 3 hrs by competitive TMT click chemistry pull-down experiment based LC-MS/MS analysis; assay type: cell-based; conditions: time 6.0 hrs
T1 sequence (whole entry): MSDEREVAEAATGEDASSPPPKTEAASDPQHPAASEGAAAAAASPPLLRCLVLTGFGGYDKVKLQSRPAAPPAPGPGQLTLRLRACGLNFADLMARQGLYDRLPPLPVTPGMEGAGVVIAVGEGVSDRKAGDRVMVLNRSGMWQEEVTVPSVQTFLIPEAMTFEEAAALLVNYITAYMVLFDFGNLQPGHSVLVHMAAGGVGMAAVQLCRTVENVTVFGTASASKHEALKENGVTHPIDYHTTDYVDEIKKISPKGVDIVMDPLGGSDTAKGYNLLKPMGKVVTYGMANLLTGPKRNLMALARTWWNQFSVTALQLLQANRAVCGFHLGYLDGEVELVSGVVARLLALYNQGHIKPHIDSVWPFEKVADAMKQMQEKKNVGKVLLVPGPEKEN
Procedure, shortened: (§2)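 H358 cells were pretreated with DMSO (n = 3) or 10 μM compound for 3 h, then 2 μM alkyne probe was added for another 3 h. Cells were lysed, clicked onto azide-agarose resin, digested, TMT-labelled and pooled. The pool was fractionated by high-pH HPLC and each fraction run twice by 60 min low-pH nano LC-MS/MS. Readout was log2 compound/DMSO normalized reporter intensity, with a least-squares means test and FDR adjustment.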

[2] = tested on: GTPase KRas (Homo sapiens), P01116 [G12C]; test: Covalent binding affinity to KRAS G12C mutant at Cys12 residue in human NCI-H358 cells assessed as reduction of log2 H/L ratio for tryptic peptide LVVVGACGVGK at 2 uM incubated for 4 hrs followed by cell lysis and subsequently labelled with light thiol probe N-((S)-18-iodo-11-isopropyl-10,13,17-trio …; assay type: cell-based
GTPase KRas [3] = molecular target: T2, GTPase KRas (Homo sapiens, UniProt P01116, G12C); test: (§3) Covalent binding affinity to KRAS G12C mutant at Cys12 residue in human NCI-H358 cells assessed as reduction of log2 H/L ratio for tryptic peptide […] incubated for 4 hrs followed by cell lysis and subsequently labelled with light thiol probe N-((S)-18-iodo-11-isopropyl-10,13,17-trioxo-3,6-dioxa-9,12,16-triazaoctadecyl)-6-((4R,5S)-5-methyl-2-oxoimidazolidin-4-yl)hexanamide and heavy thiol probe 4 for 1 hr under dark conditions followed by tryptic digestion for overnight and measured by discovery ABPP based nano LC-MS/MS analysis
Procedure, shortened: (§4)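 H358 cells were treated 4 h with DMSO, 0.08, 0.4, 2 or 10 μM, each paired with DMSO control cells, in biological duplicate. After lysis and denaturation, treated lysate took heavy thiol probe and control lysate took light probe. Lysates were combined equally, and probe-labelled tryptic peptides were streptavidin-enriched. Peptides were run twice by 180 min data-dependent nano LC-MS/MS. Hits needed log2 H/L below −0.776 (3σ) plus a dose-dependent decrease.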

[4] = tested on: GTPase KRas (Homo sapiens), P01116 [G12C]; test: as §3; procedure, shortened: as §4
[5] = tested on: GTPase KRas (Homo sapiens), P01116 [G12C]; test: as §1, with “KRAS G12C mutant” for “VAT1”, “Cys12” for “Cys86”; assay type: cell-based; conditions: time 6.0 hrs; procedure, shortened: as §2
NCI-H358 = test: Antiproliferative activity against human NCI-H358 cells harboring KRAS G12C mutant assessed as reduction in cell viability; assay type: functional, cell-based
[6] = molecular target: Fatty acid-binding protein 5 (Homo sapiens) (UniProt Q01469); test: as §1, with “FABP5” for “VAT1”, “Cys67” for “Cys86”; assay type: cell-based; conditions: time 6.0 hrs; procedure, shortened: as §2
GTPase KRas [7] = molecular target: T2, GTPase KRas; test: as §3, with “by” for “by discovery”, “ABPP target occupancy” for “ABPP”, “UHPLC Q-SIM MS” for “nano LC-MS/MS”
Procedure, shortened: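 Target occupancy: H358 cells were treated 4 h with DMSO, 0.08, 0.4, 2 or 10 μM, each paired with DMSO controls, in duplicate. Lysates were labelled heavy (treated) or light (control) with thiol probe, combined, trypsinized and streptavidin-enriched. The LVVVGAC*GVGK peptide pair was measured by UHPLC Q-SIM, with AUC H/L as occupancy. Each point averaged four MS injections, and IC50 came from the concentration-response curve.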

[8] = molecular target: T3, Retinaldehyde dehydrogenase 3 (Homo sapiens) (UniProt P47895); test: as §1, with “ALDH1A3” for “VAT1”, “Cys52” for “Cys86”; assay type: cell-based; conditions: time 6.0 hrs; procedure, shortened: as §2
T3 sequence (whole entry): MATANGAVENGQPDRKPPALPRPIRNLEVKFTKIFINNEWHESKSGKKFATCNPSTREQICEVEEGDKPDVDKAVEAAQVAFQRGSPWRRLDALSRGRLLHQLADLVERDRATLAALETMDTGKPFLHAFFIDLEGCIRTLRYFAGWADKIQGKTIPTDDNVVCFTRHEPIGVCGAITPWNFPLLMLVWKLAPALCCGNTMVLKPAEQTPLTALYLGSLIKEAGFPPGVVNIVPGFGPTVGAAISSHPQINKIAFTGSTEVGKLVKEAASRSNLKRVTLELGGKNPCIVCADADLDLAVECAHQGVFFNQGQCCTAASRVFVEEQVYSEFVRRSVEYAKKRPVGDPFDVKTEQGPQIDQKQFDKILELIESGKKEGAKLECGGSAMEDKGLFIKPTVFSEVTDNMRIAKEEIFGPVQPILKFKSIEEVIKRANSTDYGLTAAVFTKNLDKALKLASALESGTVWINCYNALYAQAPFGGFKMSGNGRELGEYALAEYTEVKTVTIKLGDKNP

Homo sapiens = organism: Homo sapiens; test: Covalent inhibition of GDP bound His-tagged KRAS G12C/C51L/C80L/C118S mutant (1 to 169 residues) (unknown origin) expressed in Escherichia coli assessed as enzyme-compound adduct formation at Cys12 residue by measuring ratio of Kinact/Ki measured up to 20 mins by mass spectrometry analysis relative to ARS-853; conditions: time min <=20
[9] = molecular target: T4, Reticulon-4 (Homo sapiens) (UniProt Q9NQC3); test: as §1, with “RTN4” for “VAT1”, “Cys1101” for “Cys86”; assay type: cell-based; conditions: time 6.0 hrs; procedure, shortened: as §2
T4 sequence (whole entry): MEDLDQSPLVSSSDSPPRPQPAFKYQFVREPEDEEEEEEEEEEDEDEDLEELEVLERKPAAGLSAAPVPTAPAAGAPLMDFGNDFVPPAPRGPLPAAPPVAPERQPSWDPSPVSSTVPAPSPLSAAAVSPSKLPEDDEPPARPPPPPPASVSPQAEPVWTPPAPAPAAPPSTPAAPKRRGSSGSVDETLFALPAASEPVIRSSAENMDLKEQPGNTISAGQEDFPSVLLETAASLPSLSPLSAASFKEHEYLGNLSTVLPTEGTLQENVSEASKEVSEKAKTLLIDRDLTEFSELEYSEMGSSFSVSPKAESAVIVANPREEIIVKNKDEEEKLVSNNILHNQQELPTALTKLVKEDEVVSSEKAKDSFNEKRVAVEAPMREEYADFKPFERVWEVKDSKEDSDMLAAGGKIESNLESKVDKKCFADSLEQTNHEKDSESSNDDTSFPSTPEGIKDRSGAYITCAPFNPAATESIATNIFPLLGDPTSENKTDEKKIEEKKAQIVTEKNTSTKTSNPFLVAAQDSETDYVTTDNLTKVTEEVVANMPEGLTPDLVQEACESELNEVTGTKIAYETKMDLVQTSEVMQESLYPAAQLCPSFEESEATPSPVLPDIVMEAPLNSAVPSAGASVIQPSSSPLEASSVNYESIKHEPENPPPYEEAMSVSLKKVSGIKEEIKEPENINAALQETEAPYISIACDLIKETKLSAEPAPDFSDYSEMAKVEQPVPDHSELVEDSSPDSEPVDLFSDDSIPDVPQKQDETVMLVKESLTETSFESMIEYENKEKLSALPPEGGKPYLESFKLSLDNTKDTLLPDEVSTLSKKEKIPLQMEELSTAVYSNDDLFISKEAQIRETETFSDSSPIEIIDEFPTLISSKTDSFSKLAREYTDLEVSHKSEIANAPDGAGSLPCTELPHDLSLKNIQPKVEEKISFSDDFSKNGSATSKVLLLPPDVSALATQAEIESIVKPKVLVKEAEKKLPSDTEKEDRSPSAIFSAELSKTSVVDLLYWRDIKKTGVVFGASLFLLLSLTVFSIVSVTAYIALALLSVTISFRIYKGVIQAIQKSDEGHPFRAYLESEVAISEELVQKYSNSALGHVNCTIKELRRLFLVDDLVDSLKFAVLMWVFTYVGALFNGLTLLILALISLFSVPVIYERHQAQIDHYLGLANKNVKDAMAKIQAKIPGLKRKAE

C=CC(=O)N1CCN(c2ncnc3c(F)c(-c4c(O)cccc4F)c(Cl)cc23)CC1
IC50 (MIA PaCa-2): 0.12 µM
Ratio [1]: -0.6
Activity [2]: Active
IC50 (GTPase KRas [3]): 1.59 µM
inhibition [4]: Dose-dependent effect
Ratio [5]: -1.8
IC50 (NCI-H358): 0.64 µM
Ratio [6]: -1.3
IC50 (GTPase KRas [7]): 1.8 µM
Ratio [8]: -1.1
fold change (FC) (Homo sapiens): 6
Ratio [9]: -0.4
